The results in this text go back to ChEMBL document CHEMBL2062406, “Fluorocyclopentenyl-cytosine with broad spectrum and potent antitumor activity” (J Med Chem, 2012).

For series [1], the system named is HeLa. In words: Antitumor activity against human HeLa cells by SRB method. In kind it is functional, cell-based.
The test system of series [2] is HT-29. In words: Antitumor activity against human HT-29 cells by SRB method. The series is classed as functional, cell-based.
The subject of series [3] is UMRC2. Description: (§1) Antitumor activity against human UMRC2 cells by SRB method. In kind it is functional, cell-based.
The subject of series [4] is MDA-MB-231. Description: Antitumor activity against human MDA-MB-231 cells by SRB method. The series is classed as functional, cell-based.
The subject of series [5] is HCT-116. In words: Antitumor activity against human HCT116 cells by SRB method. The series is classed as functional, cell-based.
For series [6], the system named is MKN-45. In words: Antitumor activity against human MKN45 cells by SRB method. The series is classed as functional, cell-based.
Series [7] has as its system HepG2. Description: Antitumor activity against human HepG2 cells by SRB method. In kind it is functional, cell-based.
For series [8], the system named is LNCaP. Description: Antitumor activity against human LNCAP cells by SRB method. The series is classed as functional, cell-based.
Series [9] relates to SK-MEL-28. Description: Antitumor activity against human SK-MEL-28 cells by SRB method. The series is classed as functional, cell-based.
Series [10] has as its system MCF7. In words: Antitumor activity against human MCF7 cells by SRB method. In kind it is functional, cell-based.
In series [11] the test system is U-251. Description: Antitumor activity against human U251 cells by SRB method. In kind it is functional, cell-based.
The test system of series [12] is OVCAR-3. Description: Antitumor activity against human OVCAR3 cells by SRB method. In kind it is functional, cell-based.
Series [13] has as its system PC-3. In words: Antitumor activity against human PC3 cells by SRB method. In kind it is functional, cell-based.
The test system of series [14] is NCI-H226. In words: Antitumor activity against human NCI-H226 cells by SRB method. In kind it is functional, cell-based.
In series [15] the test system is PANC-1. In words: Antitumor activity against human PANC1 cells by SRB method. The series is classed as functional, cell-based.
For series [16], the system named is A549. Description: Antitumor activity against human A549 cells by SRB method. In kind it is functional, cell-based.
Series [17] concerns K562. Description: Antitumor activity against human K562 cells by SRB method. In kind it is functional, cell-based.
Series [18] deals with A549. In words: Antitumor activity against human A549 cells xenografted in nu/nu mouse assessed as inhibition of tumor volume at 10 mg/kg, ip administered three times a week for 3 weeks. The series is classed as functional. As to conditions: 504 h, route intraperitoneal. The method, boiled down: (§2)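 Male nu/nu mice received 3 × 10⁶ A549 cells subcutaneously in the right flank. Dosing began at about 100 mm³ tumor volume: 3 or 10 mg/kg intraperitoneally, three times a week for three weeks. Tumor volume was measured by caliper every 2−3 days. Percent inhibition of tumor volume was calculated against a vehicle-treated control group.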

Series [19] in a line: as §1. In kind it is functional, cell-based.
For series [20], the system named is SK-MEL-28. Description: Antitumor activity against human SK-MEL-28 cells at 1 uM by SRB method. In kind it is functional, cell-based.
In series [21] the test system is PC-3. In words: Antitumor activity against human PC3 cells at 1 uM by SRB method. In kind it is functional, cell-based.
The test system of series [22] is LNCaP. In words: Antitumor activity against human LNCAP cells at 1 uM by SRB method. The series is classed as functional, cell-based.
In series [23] the test system is MDA-MB-231. In words: Inhibition of DNMT-1 protein human expression in MDA-MB-231 cells after 24 hrs by Western blot analysis. In kind it is functional, cell-based. The method, boiled down: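 MDA-MB-231 cells were exposed to 0, 1, 1.5, 2 or 5 μM for 24 h. DNMT-1 protein was detected by Western blot, with actin as the loading control. Blots are representative of two independent cell cultures.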

Series [24] has as its system OVCAR-3. Description: Antitumor activity against human OVCAR3 cells at 1 uM by SRB method. In kind it is functional, cell-based.
Series [25] concerns A549. In words: Antitumor activity against human A549 cells xenografted in ip dosed nu/nu mouse assessed as inhibition of tumor volume administered three times a week for 3 weeks. In kind it is functional, organism-based. The method, boiled down: as §2
Series [26] relates to PANC-1. Description: Antitumor activity against human PANC1 cells at 1 uM by SRB method. In kind it is functional, cell-based.
For series [27], the system named is HepG2. Description: Antitumor activity against human HepG2 cells at 1 uM by SRB method. The series is classed as functional, cell-based.
In series [28] the test system is HeLa. Description: Antitumor activity against human HeLa cells at 1 uM by SRB method. The series is classed as functional, cell-based.
In series [29] the test system is NCI-H226. Description: Antitumor activity against human NCI-H226 cells at 1 uM by SRB method. In kind it is functional, cell-based.
For series [30], the system named is A549. Description: Antitumor activity against human A549 cells xenografted in nu/nu mouse assessed as inhibition of tumor volume at 3 mg/kg, ip administered three times a week for 3 weeks. The series is classed as functional. As to conditions: 504 h, route intraperitoneal. The method, boiled down: as §2
The test system of series [31] is Mus musculus. Description: Toxicity in nu/nu mouse xenografted with human A549 cells assessed as change in body weight 3 to 10 mg/kg, ip administered three times a week for 3 weeks. On the set-up: dose 3-10 mg/kg, route intraperitoneal. As to conditions: in vivo, 504 h. In kind it is organism-based. The method, boiled down:
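Mouse body weight was monitored throughout in male nu/nu mice bearing subcutaneous A549 flank xenografts (3 × 10⁶ cells). These mice received 3 or 10 mg/kg intraperitoneally three times a week for three weeks, starting when tumors reached about 100 mm³, and were compared with vehicle controls.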

In series [32] the test system is UMRC2. In words: Antitumor activity against human UMRC2 cells at 1 uM by SRB method. The series is classed as functional, cell-based.
The subject of series [33] is A549. Description: Antitumor activity against human A549 cells at 1 uM by SRB method. The series is classed as functional, cell-based.
The subject of series [34] is MDA-MB-231. Description: Antitumor activity against human MDA-MB-231 cells at 1 uM by SRB method. In kind it is functional, cell-based.
For series [35], the system named is U-251. In words: Antitumor activity against human U251 cells at 1 uM by SRB method. The series is classed as functional, cell-based.
Series [36] deals with HCT-116. In words: Antitumor activity against human HCT116 cells at 1 uM by SRB method. In kind it is functional, cell-based.
Series [37] has as its system HT-29. In words: Antitumor activity against human HT-29 cells at 1 uM by SRB method. In kind it is functional, cell-based.
In series [38] the test system is A549. Description: Antitumor activity against human A549 cells xenografted in ip dosed nu/nu mouse assessed as inhibition of tumor weight administered three times a week for 3 weeks. In kind it is functional, organism-based. The method, boiled down:
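Male nu/nu mice carried subcutaneous right-flank A549 xenografts (3 × 10⁶ cells). Treatment started at about 100 mm³ with 3 or 10 mg/kg intraperitoneally, three times weekly for three weeks. Tumors were excised and weighed on day 38. Comparison was with the vehicle control group, with significance at p < 0.05 or p < 0.01.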

Series [39] deals with A549. Description: Antitumor activity against human A549 cells xenografted in ip dosed nu/nu mouse assessed as tumor growth inhibition administered three times a week for 3 weeks. In kind it is functional, organism-based. The method, boiled down:
as §2

Series [40] concerns MCF7. In words: Antitumor activity against human MCF7 cells at 1 uM by SRB method. In kind it is functional, cell-based.
For series [41], the system named is MKN-45. In words: Antitumor activity against human MKN45 cells at 1 uM by SRB method. The series is classed as functional, cell-based.
Series [42] concerns K562. In words: Antitumor activity against human K562 cells at 1 uM by SRB method. In kind it is functional, cell-based.

The source made the active and inactive calls. No cut-off for these calls is given here.

Take `Nc1ccn([C@H]2C[C@H](O)C(CO)=C2F)c(=O)n1`: the result in series [1], in [2], in series [3], in series [4], in series [5] and in series [6] was inactive. For the same compound, the result in [7], in series [8], in [9], in series [10], in series [11] and in series [12] was inactive. In addition, the outcome in series [13], in series [14], in series [15], in series [16] and in series [17] was inactive.

`Nc1ccn([C@@H]2O[C@H](CO)[C@@H](O)C2(F)F)c(=O)n1` [GEMCITABINE]: the inhibition in vivo at 10 mg/kg in series [18] was 76.7%.

As for `Nc1ccn([C@@H]2C(F)=C(CO)[C@@H](O)[C@H]2O)c(=O)n1` [RODUCITABINE], the IC50 in series [1] was found to be 1350 nM; in [2], 280 nM; in series [19], 830 nM; in [4] it was 180 nM; in [5], 190 nM; in [6] it was 340 nM. Also, the IC50 in series [7] came to 790 nM; in series [8] it was 2670 nM; in series [9] it was 1380 nM; in series [10], 340 nM; in [11], 830 nM; in series [12], 800 nM. Moreover, the IC50 in series [13] was determined as 630 nM; in series [14], 250 nM; in series [16], 500 nM; in series [17] it was 820 nM. In addition, the result in series [20], in series [21], in series [22], in series [24], in series [26] and in [27] was Active. Moreover, the result in series [28], in series [29], in series [32], in [33], in series [34] and in series [35] was Active. The outcome in series [36], in series [37], in series [40], in [41] and in series [42] was Active. Moreover, the inhibition in vivo at 10 mg/kg in series [18] came out at 58.1%. The inhibition entry in series [23], in series [25], in [38] and in series [39] was “Dose-dependent effect” in each case. The inhibition in vivo at 3 mg/kg in series [30] was 31.8%. Further, the Activity entry in series [31] was “Non-toxic”.
